Compound activity (PubChem BioAssay)
Dynein transport: inhibitors of GR-EGFP nuclear translocation, primary screen, dynein cargo transport inhibitor project, imaging, high-content, 3617.4 mouse cells. z-score, hits read low. 220,000 tested, 0.47% active. test concentration mostly 20 µM; stimulated with dexamethasone, 1 µM; stronger effect = lower value;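 active means plate z-score of nuclear minus cytoplasmic receptor signal below a set negative limit, without overly bright fluorescence or cell loss, cut at about -3.5 in these data, passing the limit was not always enough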;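 further: z-score of nuclear minus cytoplasmic ring GR-EGFP intensity difference per well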
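Buffer or medium: tet-free, stripped-serum medium; reagent: dexamethasone at 1.0 µM final, 30 min; incubation: 48 h induction, 1 h compound, 30 min dex at 37 °C; measured by: formaldehyde fixation, Hoechst nuclear stain, 10x automated fluorescence imaging; read-out: nuclear-to-cytoplasmic GR-EGFP distribution per well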
UPR XBP1 act: activators of adaptive XBP1 UPR arm, primary screen, cell-based, CHO-XBP1 luciferase reporter, luminescence, uHTS | IRE1-XBP1 UPR activation; percent of tunicamycin response, DMSO as zero | activation, % at 20 µM | 330,000 tested, 0.33% active | AID 463104, 2010;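 active means versus positive control, 20 µM dose yields 30% or more activation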;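 further: 100% = tunicamycin at 10 µg/mL and 0% = DMSO only wells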
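Material: CHO-XBP1 cells stably carrying IRE1-XBP1-driven luciferase reporter | Medium: F12 with 10% serum | Compound dosing: 20 µM single concentration, DMSO 1% | Incubation: Overnight seeding at 37 °C, 6 h compound treatment at 37 °C | Detection: Steady-Glo luminescence read | Read-out basis: % activation of reporter signal versus tunicamycin and DMSO controls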
CHOP UPR activ: activators of apoptotic CHOP UPR arm, primary screen, cell-based, CHO-CHOP luciferase reporter, luminescence, uHTS; AID 449763, 2010; 330,000 tested, 0.34% active; activation, % at 10 µM; UPR activation; percent of tunicamycin response over DMSO baseline;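 active means at 10 µM dose, activation of 40% or more, normalized to positive control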;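 further: 100% = tunicamycin at 10 µg/mL and 0% = DMSO alone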
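assay system = CHO CHOP reporter cells | amount = 500 CHO-CHOP cells per well | buffer or medium = F12 with 10% FBS | incubation = 16-18 h cell attachment, then 6 h compound exposure, 37 °C | detection = luminescence read with Steady-Glo | read-out = percent activation relative to tunicamycin control | controls = tunicamycin high control, DMSO low control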
CHOP inhibitor: inhibitors of CHOP promoter induction, primary screen, cell-based, unfolded protein response, luciferase reporter; CHO-K1 CHOP-promoter luciferase, tunicamycin-induced, 15-18 h; 220,000 tested, 3.8% active; inhibition, % at 10 µM; AID 2732, 2010;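 active means compounds that reduced the stress-induced luciferase reporter signal by more than about 70% of percent inhibition, limit read from the data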;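 further: 0% = tunicamycin plus vehicle and 100% = wells without tunicamycin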
T cruzi repl: inhibitors of intracellular T. cruzi growth, primary screen, luminescence, NIH3T3 host cells | T. cruzi beta-gal in NIH3T3, 90 h | inhibition, % (concentration not given with the values) | 300,000 tested, 1.4% active | AID 1885, 2009;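 active means mean inhibition across valid replicates above about 55%, limit read from the data; inconclusive means mean below that limit but half or more replicates reach it; inactive means mean below it, under half of replicates reach it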;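 further: signal also drops with host cell toxicity which is not excluded here; 0% = plate median of DMSO wells and 100% = zero luminescence signal; higher percent means less beta-gal luminescence so fewer parasites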
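Test system: β-gal T. cruzi (Tulahuen C4) inside NIH/3T3 cells / Quantity: 5,000 cells/well / Measured by: luminescence from GalScreen with 0.05% NP40, read after 60 min / Medium: DMEM plus 2% FBS / Measure: parasite load inhibition, % / Reagent: Tulahuen C4 trypomastigotes, 5000/well / Schedule: co-culture of at least 90 h after 3 h attachment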
L major viab: Leishmania major promastigote growth inhibition, primary screen. Leishmania major promastigotes, resazurin fluorescence viability. inhibition, % at 10 µM. 200,000 tested, 9% active. AID 1063, 2008; in the data active means inhibition above about 50%;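 further: promastigotes grown with compound for 44 hours at 28 °C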
* marks the source's active call; other numbers are inactive results; ? = inconclusive; . = no result given. This is one part of a sample in which hits are shown more often than they occur.

SMILES	Dynein transport	UPR XBP1 act	CHOP UPR activ	CHOP inhibitor	T cruzi repl	L major viab
COCCCNC(=O)c1c(NC(=O)c2ccco2)n(Cc2ccccc2)c2nc3ccccc3nc12	-1	-1	-5	22	23	97*
Cc1cc(S(=O)(=O)NC(C)C)ccc1OCC(=O)N1CCN(Cc2ccc3c(c2)OCO3)CC1	-0.46	-3	-1	14	17	96*
CCOC(=O)c1c(N)n(Cc2ccc(OC)cc2)c2nc3ccccc3nc12	0.99	.	.	5	9	96*
C/C(=N\N1CCN(C)CC1)c1c(O)[nH]c(=O)[nH]c1=O	-0.42	-1	4	16	-9	-11
Cc1sc2c(c1C)C(c1ccc(C(C)(C)C)cc1)=NCC(=O)N2CC(=O)Nc1nccs1	-0.81	-1	1	84*	37	49
CCOc1cc2c(cc1OCC)-n1cccc1C(c1ccccc1OC)NC2 (centres undefined)	.	-2	0	.	18	.
COc1cccc(C(=O)C2CCCN(C3CCOCC3)C2)c1 (centres undefined)	-0.67	2	0	21	-9	88*
CC1(C)C2CC=C(CN3CCC(O)CC3)C1C2 (centres undefined)	0.99	2	0	26	8	64*
Cc1ccsc1/C=C1\C(=O)NC(=S)N(C)C1=O	.	29	176*	.	-10	.
COc1ccc2c(c1OC)CN1CCc3cc4c(cc3C1C2)OCO4 (centres undefined)	.	-1	2	.	58*	.
N=Cc1c(O)n(-c2ccc(C34CC5CC(CC(C5)C3)C4)cc2)c(=O)[nH]c1=O	-0.96	0	0	81*	-9	-5
OCCOCCO	.	-2	-1	.	.	.
CCN1C(=O)/C(=C/c2ccc3c(c2)CCN3CCCCl)C(=O)NC1=S	-1.3	.	.	90*	10	100*
O=C(C(=O)N1CCOCC1)c1cn(Cc2c(F)cccc2Cl)c2ccccc12	-0.29	1	0	0	3	-4
Cc1cc(C)n(CCOC(=O)C2C(C=C(Cl)Cl)C2(C)C)n1 (centres undefined)	-0.75	2	-1	3	6	-1
CCN1CCN(Cc2cc(Br)cc(Br)c2O)CC1	-0.68	0	0	11	32	73*
COC(=O)C1=C(c2cccc(OCc3ccccc3)c2)C[C@@H]2CC[C@H]1N2C(=O)NCc1ccccc1OC	.	0	2	.	.	.
O=C(O)[C@@H]1CCN1	.	.	.	6	.	.
COc1ccc(Cl)cc1C(=O)C1CCCN(Cc2cnc(C)s2)C1 (centres undefined)	-0.17	1	0	5	7	78*
CCOC(=O)C1=C(N)OC2=C(C(=O)CCC2)C12C(=O)N(C)c1ccccc12 (centres undefined)	-0.66	1	0	7	-9	.
COCCNC(=O)c1c(NC(=O)c2ccc(Br)o2)n(Cc2ccccc2)c2nc3ccccc3nc12	0.82	-1	16	20	-3	14
O=C1NC(=O)C(CCc2ccncc2)(Cc2cccc(Cl)c2Cl)C(=O)N1c1ccc(Br)cc1 (centres undefined)	-0.71	-3	-2	34	-26	92*
CCCCOc1ccc(CN2CCN(CC)CC2)cc1	-0.62	0	-1	-22	12	86*
COc1ccc(CCNC2CCCCCC2)cc1	.	-3	0	.	8	.
Cc1ccc(C(=O)C2CN3CCC2CC3)cc1 (centres undefined)	1.1	4	-2	26	-18	74*
SMILES	Dynein transport	UPR XBP1 act	CHOP UPR activ	CHOP inhibitor	T cruzi repl	L major viab
O=C(N=Nc1c(O)[nH]c(=O)[nH]c1=O)C1COc2cc3ccccc3cc2O1 (centres undefined)	-0.79	0	-1	26	-6	-7
Cc1nc2ccccc2c(=O)n1-c1ccc(Br)cc1[N+](=O)[O-]	-0.32	-1	-2	10	-15	-6
NC(Cn1oc(=O)[nH]c1=O)C(=O)O (centres undefined)	.	.	.	-1	.	.
COc1ccc(CCNC(C)CCc2ccc(OC)cc2)cc1 (centres undefined)	0.32	-3	-1	18	44	93*
O=C1C2CCN(CC2)C1Cc1ccccc1O (centres undefined)	1.1	-3	0	-13	-12	-6
Cc1ccccc1N1CCN(C2CCCN(C(=O)COc3ccccc3)C2)CC1 (centres undefined)	.	-4	0	.	15	.
COc1cccc(C(=O)C2CCCN(Cc3ccccn3)C2)c1 (centres undefined)	-0.58	1	0	15	-12	2
O=C(CN1CCN(C(=O)COc2cccc(F)c2)CC1)Nc1ccc(Cl)c(C(F)(F)F)c1	.	-3	-2	.	.	.
CN1CCN(Cc2ccc(Br)s2)CC1	-0.42	-4	1	-2	10	70*
COc1cccc(CNC(=O)CCC(=O)N2C[C@H]3C[C@H](C2)c2cccc(=O)n2C3)c1OC	.	-2	-1	.	-11	.
CSc1ccc(CN2CCN(Cc3ccccc3Cl)CC2)cc1	-0.68	3	0	23	24	82*
CN1CCN(c2ccc(S(C)(=O)=O)cc2[N+](=O)[O-])CC1	0.27	-1	5	-10	6	54*
C=C(C)[C@H]1Cc2c(ccc3c2O[C@@H]2COc4cc(OC)c(OC)cc4[C@@H]2C3=O)O1	.	.	.	27	.	.
CCCCn1c(=O)c(C(=O)NCc2ccncc2)c(O)c2ccccc21	-0.57	9	-3	51	22	89*
CC(C)NS(=O)(=O)c1ccc(OCC(=O)N2CCN(Cc3ccc4c(c3)OCO4)CC2)c(Cl)c1	0.53	-3	-1	28	11	56*
CCc1ccc(OCC(=O)N2CCN(Cc3ccc4c(c3)OCO4)CC2)cc1	-0.36	-1	2	9	17	83*
CC(C)CCn1c(N)c(C(=O)NCc2cccs2)c2nc3ccccc3nc21	3.6	3	1	96*	?	22
CC(=O)c1cccc(OCC(O)CN2CC=C(c3ccccc3)CC2)c1 (centres undefined)	1.5	-1	0	-17	16	94*
Cc1ccc(-n2cc(CNC(C)Cc3cnccn3)c(-c3cccc(C)c3)n2)cc1 (centres undefined)	0.029	0	0	35	35	65*
COC(=O)C1=C(c2cc3ccccc3o2)C[C@@H]2CC[C@H]1N2C(=O)NC(C)C	.	-2	3	.	7	.
CN1CCN(c2c(F)cc([N+](=O)[O-])c(N)c2Br)CC1	0.39	0	1	13	6	11
